# From the M2OR odorant receptor database
# Key:
# Conditions in all cases: stereoisomer not certain
# OR1F12P (Homo sapiens) = target: T1, OR1F12P (Homo sapiens) (UniProt Q8NHA8)
# T1 sequence (whole entry): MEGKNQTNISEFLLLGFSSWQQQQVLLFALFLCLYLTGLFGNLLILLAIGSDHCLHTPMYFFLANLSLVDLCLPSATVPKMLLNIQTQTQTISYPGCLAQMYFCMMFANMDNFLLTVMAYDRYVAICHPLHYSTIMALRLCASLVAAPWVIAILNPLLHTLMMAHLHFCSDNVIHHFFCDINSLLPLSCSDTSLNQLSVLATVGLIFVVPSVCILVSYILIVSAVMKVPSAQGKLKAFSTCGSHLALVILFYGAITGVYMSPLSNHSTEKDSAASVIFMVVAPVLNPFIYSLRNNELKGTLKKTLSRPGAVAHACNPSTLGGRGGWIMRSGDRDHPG
# Outline: (§1)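 Each entry records the cell line, G-protein, co-transfected protein and tags used. Methods varied with the source, often transient luciferase assays in mammalian cell lines. A receptor–molecule pair is called responsive (active) if the original authors judged its signal statistically different from baseline and non-responsive (inactive) otherwise.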
# OR1G1 (Homo sapiens) = target: T2, OR1G1 (Homo sapiens) (UniProt P47890)
# T2 sequence (whole entry): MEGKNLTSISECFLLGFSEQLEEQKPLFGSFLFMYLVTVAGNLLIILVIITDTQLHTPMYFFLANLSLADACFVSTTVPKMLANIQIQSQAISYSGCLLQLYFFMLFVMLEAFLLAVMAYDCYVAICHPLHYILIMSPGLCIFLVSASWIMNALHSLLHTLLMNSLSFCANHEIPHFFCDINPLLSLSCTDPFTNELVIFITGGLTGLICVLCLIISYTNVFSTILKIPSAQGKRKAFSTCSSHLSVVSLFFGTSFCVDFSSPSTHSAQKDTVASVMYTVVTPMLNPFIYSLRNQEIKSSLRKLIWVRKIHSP
# Outline: as §1
# OR1I1 (Homo sapiens) = target: T3, OR1I1 (Homo sapiens) (UniProt O60431)
# T3 sequence (whole entry): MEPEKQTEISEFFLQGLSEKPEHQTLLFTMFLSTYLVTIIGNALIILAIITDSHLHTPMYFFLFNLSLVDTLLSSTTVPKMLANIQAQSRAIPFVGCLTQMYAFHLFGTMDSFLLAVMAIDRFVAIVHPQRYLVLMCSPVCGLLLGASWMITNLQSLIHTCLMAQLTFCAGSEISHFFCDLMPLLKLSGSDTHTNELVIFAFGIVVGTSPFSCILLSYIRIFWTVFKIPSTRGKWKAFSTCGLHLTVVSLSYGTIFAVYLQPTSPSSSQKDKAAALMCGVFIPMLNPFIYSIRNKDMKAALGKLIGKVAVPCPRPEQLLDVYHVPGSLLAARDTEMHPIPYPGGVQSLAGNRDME
# Outline: as §1
# OR1J1 (Homo sapiens) = target: T4, OR1J1 (Homo sapiens) (UniProt Q8NGS3)
# T4 sequence (whole entry): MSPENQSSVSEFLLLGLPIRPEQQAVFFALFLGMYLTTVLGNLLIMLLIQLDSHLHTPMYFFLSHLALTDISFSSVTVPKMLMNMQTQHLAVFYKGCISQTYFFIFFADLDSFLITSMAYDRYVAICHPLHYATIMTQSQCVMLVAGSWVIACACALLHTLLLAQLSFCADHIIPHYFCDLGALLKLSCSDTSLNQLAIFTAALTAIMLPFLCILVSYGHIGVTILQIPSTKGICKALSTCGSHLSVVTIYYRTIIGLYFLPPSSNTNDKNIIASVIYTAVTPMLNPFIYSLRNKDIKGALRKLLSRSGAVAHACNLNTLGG
# Outline: as §1
# OR1K1 (Homo sapiens) = target: T5, OR1K1 (Homo sapiens) (UniProt Q8NGR3)
# T5 sequence (whole entry): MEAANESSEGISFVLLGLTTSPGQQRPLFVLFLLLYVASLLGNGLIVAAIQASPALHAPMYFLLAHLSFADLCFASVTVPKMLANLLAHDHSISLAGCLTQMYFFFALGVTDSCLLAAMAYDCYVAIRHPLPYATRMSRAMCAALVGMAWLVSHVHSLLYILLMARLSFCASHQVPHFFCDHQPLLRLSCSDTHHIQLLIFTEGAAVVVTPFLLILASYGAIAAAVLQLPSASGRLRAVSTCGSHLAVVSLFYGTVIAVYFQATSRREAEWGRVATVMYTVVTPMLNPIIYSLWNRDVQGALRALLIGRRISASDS
# Outline: as §1
# OR1L1 (Homo sapiens) = target: T6, OR1L1 (Homo sapiens) (UniProt Q8NH94)
# T6 sequence (whole entry): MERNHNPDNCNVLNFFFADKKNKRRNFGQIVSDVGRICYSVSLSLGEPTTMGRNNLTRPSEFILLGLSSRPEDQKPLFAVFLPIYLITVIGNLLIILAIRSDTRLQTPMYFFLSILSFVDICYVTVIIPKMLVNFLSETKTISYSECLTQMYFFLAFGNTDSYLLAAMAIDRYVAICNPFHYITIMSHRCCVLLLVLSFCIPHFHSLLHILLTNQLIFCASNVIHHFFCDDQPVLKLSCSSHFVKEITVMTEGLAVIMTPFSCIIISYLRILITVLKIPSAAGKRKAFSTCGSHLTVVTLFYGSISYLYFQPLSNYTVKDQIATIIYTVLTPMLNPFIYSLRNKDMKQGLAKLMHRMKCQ
# Outline: as §1
# OR1L3 (Homo sapiens) = target: T7, OR1L3 (Homo sapiens) (UniProt Q8NH93)
# T7 sequence (whole entry): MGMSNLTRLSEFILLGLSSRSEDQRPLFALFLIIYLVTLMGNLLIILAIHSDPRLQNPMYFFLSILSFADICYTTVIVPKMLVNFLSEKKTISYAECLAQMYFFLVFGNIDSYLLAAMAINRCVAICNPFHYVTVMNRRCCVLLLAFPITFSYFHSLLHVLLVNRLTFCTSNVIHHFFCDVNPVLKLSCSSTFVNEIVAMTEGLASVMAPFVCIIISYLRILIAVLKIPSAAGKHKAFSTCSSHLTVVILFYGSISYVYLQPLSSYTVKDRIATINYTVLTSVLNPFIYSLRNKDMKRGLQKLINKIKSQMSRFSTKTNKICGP
# Outline: as §1
# OR1L4 (Homo sapiens) = target: T8, OR1L4 (Homo sapiens) (UniProt Q8NGR5)
# T8 sequence (whole entry): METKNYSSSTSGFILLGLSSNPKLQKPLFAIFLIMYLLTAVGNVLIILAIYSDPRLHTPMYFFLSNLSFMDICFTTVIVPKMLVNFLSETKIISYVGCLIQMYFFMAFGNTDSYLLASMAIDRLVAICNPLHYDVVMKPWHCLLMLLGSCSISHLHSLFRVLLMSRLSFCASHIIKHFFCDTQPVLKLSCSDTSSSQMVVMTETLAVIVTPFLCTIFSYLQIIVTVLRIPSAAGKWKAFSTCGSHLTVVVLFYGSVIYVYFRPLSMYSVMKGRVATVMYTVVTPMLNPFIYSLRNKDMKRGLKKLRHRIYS
# Outline: as §1
# OR1L6 (Homo sapiens) = target: T9, OR1L6 (Homo sapiens) (UniProt Q8NGR2)
# T9 sequence (whole entry): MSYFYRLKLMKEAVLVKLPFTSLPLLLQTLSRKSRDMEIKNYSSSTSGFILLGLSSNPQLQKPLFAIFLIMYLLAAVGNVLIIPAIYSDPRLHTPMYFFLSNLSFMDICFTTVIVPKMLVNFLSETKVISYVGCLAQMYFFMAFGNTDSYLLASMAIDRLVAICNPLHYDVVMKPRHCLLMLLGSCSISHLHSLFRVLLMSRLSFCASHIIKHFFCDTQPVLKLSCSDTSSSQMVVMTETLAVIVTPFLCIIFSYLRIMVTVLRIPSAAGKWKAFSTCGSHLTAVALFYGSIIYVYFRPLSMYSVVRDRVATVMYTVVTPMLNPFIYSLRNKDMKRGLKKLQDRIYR
# Outline: as §1
# OR1L8 (Homo sapiens) = target: T10, OR1L8 (Homo sapiens) (UniProt Q8NGR8)
# T10 sequence (whole entry): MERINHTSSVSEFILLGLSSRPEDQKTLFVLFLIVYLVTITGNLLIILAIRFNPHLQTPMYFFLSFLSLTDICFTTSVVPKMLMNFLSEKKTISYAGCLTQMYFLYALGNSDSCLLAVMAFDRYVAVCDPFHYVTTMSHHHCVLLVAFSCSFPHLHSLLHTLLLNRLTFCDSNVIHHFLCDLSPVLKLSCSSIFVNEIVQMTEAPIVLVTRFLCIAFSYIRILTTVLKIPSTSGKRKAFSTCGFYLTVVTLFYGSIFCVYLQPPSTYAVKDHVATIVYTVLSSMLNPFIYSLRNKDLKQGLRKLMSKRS
# Outline: as §1
# OR1M1 (Homo sapiens) = target: T11, OR1M1 (Homo sapiens) (UniProt Q8NGA1)
# T11 sequence (whole entry): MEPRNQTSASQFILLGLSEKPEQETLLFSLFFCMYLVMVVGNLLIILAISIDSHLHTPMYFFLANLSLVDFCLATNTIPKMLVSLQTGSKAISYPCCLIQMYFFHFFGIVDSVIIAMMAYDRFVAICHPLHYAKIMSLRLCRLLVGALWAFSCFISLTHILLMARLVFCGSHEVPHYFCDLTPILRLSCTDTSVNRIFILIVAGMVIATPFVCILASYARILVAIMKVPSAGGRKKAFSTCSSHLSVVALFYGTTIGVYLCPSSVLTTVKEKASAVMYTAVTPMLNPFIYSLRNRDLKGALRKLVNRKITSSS
# Outline: as §1
# OR1N1 (Homo sapiens) = target: T12, OR1N1 (Homo sapiens) (UniProt Q8NGS0)
# T12 sequence (whole entry): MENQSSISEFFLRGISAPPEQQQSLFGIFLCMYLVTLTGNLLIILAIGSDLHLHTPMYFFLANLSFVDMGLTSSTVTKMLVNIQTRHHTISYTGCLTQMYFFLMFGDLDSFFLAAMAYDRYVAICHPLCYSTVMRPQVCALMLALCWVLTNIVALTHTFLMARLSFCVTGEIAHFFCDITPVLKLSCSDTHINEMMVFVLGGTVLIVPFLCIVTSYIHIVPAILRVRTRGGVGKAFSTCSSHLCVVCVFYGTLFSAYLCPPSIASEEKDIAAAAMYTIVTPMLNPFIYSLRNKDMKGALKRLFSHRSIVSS
# Outline: as §1
compound,measurement,setting,value
CC1CCCCCCCCCCCCC(=O)C1 (configuration not stated),odorant receptor agonist call,OR1F12P (Homo sapiens),inactive
same,odorant receptor agonist call,OR1G1 (Homo sapiens),inactive
same,odorant receptor agonist call,OR1I1 (Homo sapiens),inactive
same,odorant receptor agonist call,OR1J1 (Homo sapiens),inactive
same,odorant receptor agonist call,OR1K1 (Homo sapiens),inactive
same,odorant receptor agonist call,OR1L1 (Homo sapiens),inactive
same,odorant receptor agonist call,OR1L3 (Homo sapiens),inactive
same,odorant receptor agonist call,OR1L4 (Homo sapiens),inactive
same,odorant receptor agonist call,OR1L6 (Homo sapiens),inactive
same,odorant receptor agonist call,OR1L8 (Homo sapiens),inactive
same,odorant receptor agonist call,OR1M1 (Homo sapiens),inactive
same,odorant receptor agonist call,OR1N1 (Homo sapiens),inactive
CCCCCC(=O)CC,odorant receptor agonist call,OR1G1 (Homo sapiens),inactive
Cc1ccc(C(C)C)c(O)c1,odorant receptor agonist call,OR1G1 (Homo sapiens),active
CCCCC(O)CCC (configuration not stated),odorant receptor agonist call,OR1G1 (Homo sapiens),active
CC1CCC(C(C)C)C(=O)C1 (configuration not stated),odorant receptor agonist call,OR1G1 (Homo sapiens),inactive
CCCCCCC1CCC(=O)O1 (configuration not stated),odorant receptor agonist call,OR1G1 (Homo sapiens),active
